According to paper PMC4515784 (Journal of Medicinal Chemistry, 2015):

Assays:
[1] = molecular target: hSERT (Homo sapiens, UniProt P31645); type: cell-based
[2] = molecular target: HA-hSERT (Homo sapiens, UniProt P31645); experiment: hSERT photoaffinity labeling in HA-hSERT LLCPK1 cells; type: binding
[3] = Reversed-phase HPLC relative lipophilicity; type: physicochemical; conditions: C-18 column, 45% MeOH/CH3CN (1:1) and 55% water with Et3N and HOAc, 3.0 mL/min
In short: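 Waters C-18 Nova-Pak column (8 × 100 mm, 6 μm, radial compression). Organic phase MeOH/CH3CN 1:1 v/v; aqueous phase contained Et3N (2.1% v/v) and HOAc (2.8% v/v). Isocratic 45% organic/55% aqueous at 3.0 mL/min, with one analogue run at 42%/58%. Retention time and k′ recorded for radioiodinated products, matched to nonradioactive standards by coelution.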

Chain of hSERT (P31645 whole entry): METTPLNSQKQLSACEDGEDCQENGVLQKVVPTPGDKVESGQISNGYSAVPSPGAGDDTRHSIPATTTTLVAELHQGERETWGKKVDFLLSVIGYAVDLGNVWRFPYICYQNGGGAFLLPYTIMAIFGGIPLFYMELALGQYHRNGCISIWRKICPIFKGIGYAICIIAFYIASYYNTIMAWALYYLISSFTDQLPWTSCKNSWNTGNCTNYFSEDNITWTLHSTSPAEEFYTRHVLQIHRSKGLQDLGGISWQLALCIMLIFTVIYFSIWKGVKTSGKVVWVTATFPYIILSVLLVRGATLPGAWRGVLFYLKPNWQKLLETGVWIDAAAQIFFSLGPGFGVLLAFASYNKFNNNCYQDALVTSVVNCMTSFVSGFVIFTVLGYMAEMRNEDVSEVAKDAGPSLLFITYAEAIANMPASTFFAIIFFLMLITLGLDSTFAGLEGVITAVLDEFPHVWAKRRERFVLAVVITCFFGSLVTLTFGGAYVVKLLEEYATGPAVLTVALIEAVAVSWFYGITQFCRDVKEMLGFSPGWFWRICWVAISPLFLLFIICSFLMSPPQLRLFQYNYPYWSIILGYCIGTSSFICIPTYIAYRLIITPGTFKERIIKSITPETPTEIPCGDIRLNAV
Chain of HA-hSERT (P31645 whole entry): as above

Structure (SMILES) | Reduction in WT hSERT affinity compared to (S)-citalopram [1] | Effect of (S)-citalopram preincubation on irreversible hSERT labeling (in words) [2] | Irreversible (covalent) labeling of hSERT upon photoactivation [2] | Capacity factor k′ (relative lipophilicity) [3]
CN(C)CCC[C@@]1(c2ccc(F)cc2)OCc2cc(CNC(=O)c3ccc(N=[N+]=[N-])c(I)c3)ccc21 [compound 26, (S)-4-Azido-N-((1-(3-(dimethylamino)propyl)-1-(4-fluorophenyl)-1,3-dihydroisobenzofuran-5-yl)methyl)-3-iodobenzamide] | 11 fold | – | – | –
CN(C)CCC[C@@]1(c2ccc(F)cc2)OCc2cc(CNC(=O)c3ccc(N=[N+]=[N-])c([125I])c3)ccc21 [[^125I]26, (S)-4-Azido-N-((1-(3-(dimethylamino)propyl)-1-(4-fluorophenyl)-1,3-dihydroisobenzofuran-5-yl)methyl)-3-[^125I]-iodobenzamide] | – | completely eliminated | covalently label | 10.6
CN(C)CCC[C@@]1(c2ccc(F)cc2)OCc2cc(CNC(=O)CCc3ccc(N=[N+]=[N-])c(I)c3)ccc21 [compound 22, (S)-3-(4-Azido-3-iodophenyl)-N-((1-(3-(dimethylamino)propyl)-1-(4-fluorophenyl)-1,3-dihydroisobenzofuran-5-yl)methyl)propanamide] | 17 fold | – | – | –
CN(C)CCC[C@@]1(c2ccc(F)cc2)OCc2cc(CNC(=O)CCc3ccc(N=[N+]=[N-])c([125I])c3)ccc21 [[^125I]22, (S)-3-(4-Azido-3-[^125I]-iodophenyl)-N-((1-(3-(dimethylamino)propyl)-1-(4-fluorophenyl)-1,3-dihydroisobenzofuran-5-yl)methyl)propanamide] | – | completely eliminated | covalently label | 10.4
CN(CCC[C@@]1(c2ccc(F)cc2)OCc2cc(C#N)ccc21)CCc1ccc(N=[N+]=[N-])c([125I])c1 [[^125I]15, (S)-1-(3-((4-Azido-3-[^125I]-iodophenethyl)(methyl)amino)propyl)-1-(4-fluorophenyl)-1,3-dihydroisobenzofuran-5-carbonitrile] | – | – | covalently label | 18.3
CN(CCC[C@@]1(c2ccc(F)cc2)OCc2cc(C#N)ccc21)CCc1ccc(N=[N+]=[N-])c(I)c1 [compound 15, (S)-1-(3-((4-Azido-3-iodophenethyl)(methyl)amino)propyl)-1-(4-fluorophenyl)-1,3-dihydroisobenzofuran-5-carbonitrile] | 100 fold | – | – | –
